≈ marks a conversion by molar mass, not a printed value.
How the values were obtained:
P388 [1] = test: In vivo antileukemic activity against P388 leukemia at dose 25 mp/kg administered intraperitoneally; type: functional, Mus musculus
How it was run: (§1)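 BDF1 mice implanted ip with 10^6 P388 cells. Compound given ip as aqueous solution containing 3 equiv of L-lactic acid on days 1-5. Activity expressed as T/C (%); T/C ≥ 125% taken as statistically significant antileukemic activity.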

HeLa = test: In vitro cytotoxicity against HeLa S3 cell lines; type: functional, cell-based; details: Homo sapiens
P388 [2] = test: In vivo antileukemic activity against P388 leukemia at dose 100 mp/kg administered intraperitoneally; type: functional, Mus musculus; how it was run: as §1
P388 [3] = test: In vivo antileukemic activity against P388 leukemia at dose 12.5 mp/kg administered intraperitoneally; type: functional, Mus musculus
P388 [4] = test: In vivo antileukemic activity against P388 leukemia at dose 25 mp/kg administered intraperitoneally (30 days survivors, 2/6)
P388 [5] = test: In vivo antileukemic activity against P388 leukemia at dose 25 mp/kg administered intraperitoneally (30 days survivors, 3/6)
P388 [6] = test: In vivo antileukemic activity against P388 leukemia at dose 8 mp/kg administered intraperitoneally; type: functional, Mus musculus; how it was run: as §1
P388 [7] = test: In vivo antileukemic activity against P388 leukemia at dose 12.5 mp/kg administered intraperitoneally (30 days survivors, 3/6); type: functional, Mus musculus
P388 [8] = test: In vivo antileukemic activity against P388 leukemia at dose 40 mp/kg administered intraperitoneally; type: functional, Mus musculus; how it was run: as §1
P388 [9] = test: In vivo antileukemic activity against P388 leukemia at dose 50 mp/kg administered intraperitoneally; type: functional, Mus musculus; how it was run: as §1

Structure (SMILES) | IC50 (HeLa) [µg/mL] | further results
O=c1c2cc([N+](=O)[O-])ccc2n2nnc3ccc(NCCNCCO)c1c32 | 0.12 (≈ 0.326 µM) | T/C (P388 [1]): 133%
CN(C)CCNc1ccc2nnn3c4ccccc4c(=O)c1c23 | 0.21 (≈ 0.683 µM) | T/C (P388 [2]): 180%
CCN(CC)CCNc1ccc2nnn3c4ccccc4c(=O)c1c23 | 0.42 (≈ 1.25 µM) | T/C (P388 [2]): 160%
CCN(CC)CCNc1ccc2nnn3c4ccc(Cl)cc4c(=O)c1c23 | 0.13 (≈ 0.351 µM) | T/C (P388 [3]): 111%
CN(C)CCNc1ccc2nnn3c4ccc(O)cc4c(=O)c1c23 | 0.1 (≈ 0.309 µM) | T/C (P388 [4]): 260%
CCN(CC)CCNc1ccc2nnn3c4ccc(OC)cc4c(=O)c1c23 | 0.16 (≈ 0.438 µM) | T/C (P388 [3]): 120%
CN(C)CCCNc1ccc2nnn3c4ccccc4c(=O)c1c23 | 0.28 (≈ 0.871 µM) | T/C (P388 [2]): 133%
CN(C)CCCNc1ccc2nnn3c4ccc(O)cc4c(=O)c1c23 | 0.08 (≈ 0.237 µM) | T/C (P388 [5]): 320%
Cc1ccc2c(c1)c(=O)c1c(NCCN(C)C)ccc3nnn2c31 | 0.17 (≈ 0.529 µM) | T/C (P388 [2]): 130%
CN(C)CCNc1ccc2nnn3c4ccc([N+](=O)[O-])cc4c(=O)c1c23 | 0.11 (≈ 0.312 µM) | T/C (P388 [1]): 130%
CN(C)CCNc1ccc2nnn3c4ccc(Cl)cc4c(=O)c1c23 | 0.1 (≈ 0.293 µM) | T/C (P388 [1]): 110%
COc1ccc2c(c1)c(=O)c1c(NCCCN(C)C)ccc3nnn2c31 | 0.17 (≈ 0.484 µM) | –
COc1ccc2c(c1)c(=O)c1c(NCCN(C)C)ccc3nnn2c31 | 0.1 (≈ 0.296 µM) | T/C (P388 [1]): 110%
CN(C)CCCNc1ccc2nnn3c4ccc([N+](=O)[O-])cc4c(=O)c1c23 | 0.12 (≈ 0.328 µM) | T/C (P388 [1]): 110%
CCN(CC)CCNc1ccc2nnn3c4ccc(O)cc4c(=O)c1c23 | 0.05 (≈ 0.142 µM) | T/C (P388 [6]): 190%
O=C1c2ccccc2C(=O)c2c(NCCNCCO)ccc(NCCNCCO)c21 [AMETANTRONE] | 0.17 (≈ 0.412 µM) | T/C (P388 [7]): 300%
Cc1ccc2c(c1)c(=O)c1c(NCCNCCO)ccc3nnn2c31 | 0.24 (≈ 0.711 µM) | –
CCN(CC)CCNc1ccc2nnn3c4ccc([N+](=O)[O-])cc4c(=O)c1c23 | 0.12 (≈ 0.315 µM) | T/C (P388 [3]): 122%
Cc1ccc2c(c1)c(=O)c1c(NCCCN(C)C)ccc3nnn2c31 | 0.15 (≈ 0.447 µM) | –
CCN(CC)CCNc1ccc2nnn3c4ccc(C)cc4c(=O)c1c23 | 0.21 (≈ 0.601 µM) | T/C (P388 [8]): 133%
O=c1c2cc(Cl)ccc2n2nnc3ccc(NCCNCCO)c1c32 | 0.16 (≈ 0.447 µM) | T/C (P388 [1]): 133%
O=c1c2ccccc2n2nnc3ccc(NCCNCCO)c1c32 | 0.29 (≈ 0.897 µM) | T/C (P388 [9]): 133%
CN(C)CCCNc1ccc2nnn3c4ccc(Cl)cc4c(=O)c1c23 | 0.13 (≈ 0.365 µM) | T/C (P388 [9]): 111%
COc1ccc2c(c1)c(=O)c1c(NCCNCCO)ccc3nnn2c31 | 0.09 (≈ 0.255 µM) | T/C (P388 [3]): 120%
O=c1c2cc(O)ccc2n2nnc3ccc(NCCNCCO)c1c32 | 0.12 (≈ 0.354 µM) | T/C (P388 [3]): 210%

From ChEMBL document CHEMBL1124989, “8-Substituted 5-[(aminoalkyl)amino]-6H-v-triazolo[4,5,1-de]acridin-6-ones as potential antineoplastic agents. Synthesis and biological activity” (J Med Chem, 1990)
